Consider nine compounds from ChEMBL document CHEMBL1127466, “Synthesis and opioid activity of 7-oxygenated 2,3,4,4a,5,6,7,7a-octahydro-1H-benzofuro[3,2-e]isoquinolin-9-ols” (J Med Chem, 1994).

Assay [1] can be described thus: Ratio between IC50 of the agonist in presence of naloxone and IC50 of the control. The class given is functional. The essentials:
(§1)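 Ileum strips in the electrically stimulated guinea pig ileum set-up, 37 °C Krebs-Tris. […] IC50 ratio is IC50 with antagonist divided by control IC50 in the same preparation. Ke = [antagonist]/(IC50 ratio – 1).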

For assay [2], the species on record is Cavia porcellus. Briefly: Opioid agonistic activity was measured by using Guinea pig ileum bioassay. Type of assay: functional. In a few lines:
(§2)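 Longitudinal muscle strips from male Hartley guinea pig ileum (250–400 g) in Krebs-Tris at 37 °C, oxygenated. Stimulated electrically at 0.1 Hz, 0.8 ms, supramaximal voltage, under 1 g resting tension. Contractions recorded isometrically after 90 min equilibration, with cumulative dose–response curves for inhibition. Partial agonist response is taken at 1 μM.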

Another assay concerns the target Mu-type opioid receptor (Cavia porcellus, UniProt P97266). Briefly: […]. The class given is organism-based. The essentials: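 Brain membranes come from male Hartley guinea pigs, 250–300 g. Values are the mean of three experiments, each done in duplicate.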
Assay [3] is filed under the species Cavia porcellus. Briefly: Ke value was measured as concentration of antagonist/ (IC50 ratio - 1). Type of assay: functional. The essentials: as §1
The subject of assay [4] is Mus musculus. Briefly: In vivo analgesic activity was measured by using Antiphenyl quinone Writhing(PQW) test after subcutaneous administration. The class given is functional. To be noted: sc. The essentials:
(§3)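 Fasted male CFI mice, 18–23 g, given coded doses of test compound, then phenylquinone 1.25 mg/kg ip 5 min before the designated test time. Analgesia is scored as complete blockade of writhing over a 10-min observation period starting at test time.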
(In general: In writhing tests, fewer writhes than in controls are read as antinociception.)

For assay [5], the target named is Kappa-type opioid receptor (Cavia porcellus, UniProt P41144). Briefly: biochemical. The class given is organism-based.
Sequence of Kappa-type opioid receptor (P41144 whole entry): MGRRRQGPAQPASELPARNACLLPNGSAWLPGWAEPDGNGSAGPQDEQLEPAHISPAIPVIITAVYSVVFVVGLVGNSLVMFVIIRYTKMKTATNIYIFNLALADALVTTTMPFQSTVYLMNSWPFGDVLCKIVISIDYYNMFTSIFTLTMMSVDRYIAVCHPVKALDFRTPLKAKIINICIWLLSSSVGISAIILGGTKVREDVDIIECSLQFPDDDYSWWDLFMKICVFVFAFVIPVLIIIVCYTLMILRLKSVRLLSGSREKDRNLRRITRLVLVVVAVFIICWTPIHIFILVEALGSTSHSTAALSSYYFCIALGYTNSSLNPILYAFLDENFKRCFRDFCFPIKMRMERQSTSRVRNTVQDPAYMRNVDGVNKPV
Assay [6] relates to Mus musculus. Briefly: Narcotic antagonism was measured by using Anti-Straub tail (AST) test after subcutaneous administration. Type of assay: functional. To be noted: sc. In a few lines: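 Fasted male CFI mice, 18–23 g, given coded doses of test compound, then desonitazene 0.08 mg/kg ip 5 min before the designated test time. Antagonism is scored as complete blockade of the Straub tail response over a 5-min observation period starting at test time.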

Assay [7] concerns Mus musculus. Briefly: In vivo analgesic activity was measured by using Antiphenyl quinone Writhing(PQW) test after subcutaneous administration; Inactive. The class given is functional. To be noted: sc. The essentials: as §3
A short description of assay [8]: (§4) Opioid antagonistic activity was measured against kappa receptor in guinea pig ileal preparation using US-50488 as agonist. Type of assay: functional. The essentials:
(§5)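 Electrically stimulated guinea pig ileum longitudinal muscle strips. After control agonist curves and washout, the test antagonist is applied at 3 nM for 30 min. […] Ke = [antagonist]/(IC50 ratio – 1).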

Assay [9] addresses Kappa-type opioid receptor (Cavia porcellus) (UniProt P41144). Described as §4. The class given is functional. The essentials: as §5
The species named for assay [10] is Cavia porcellus. Briefly: Ke value was measured as antagonist/ (IC50 ratio - 1). The class given is functional. In a few lines:
as §1

For assay [11], the species on record is Cavia porcellus. Briefly: Partial agonist potency at 1 uM was measured using Guinea pig ileum preparation. The class given is functional. In a few lines:
as §2

Assay [12] is described as follows: (§6) Opioid antagonistic activity was measured against mu receptor in guinea pig ileal preparation using morphine as agonist. The class given is functional. In a few lines: as §5
The target of assay [13] is Mu-type opioid receptor (Cavia porcellus) (UniProt P97266). The assay is described as §6. Type of assay: functional. The essentials:
as §5

One may read the IC50 as the concentration at which inhibition is half-maximal. The low end stands for greater potency, the high end for weaker potency. In general, Ki refers to the dissociation constant of the complex between target and ligand, obtained from inhibition or displacement. What is called ED50 is the midpoint of the dose-response relation.

Sequence of Mu-type opioid receptor (P97266 whole entry): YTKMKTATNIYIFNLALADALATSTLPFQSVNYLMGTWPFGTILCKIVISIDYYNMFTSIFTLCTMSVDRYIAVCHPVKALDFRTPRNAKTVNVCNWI
Sequence of Mu-type opioid receptor (Cavia porcellus) (P97266 whole entry): as above
Sequence of Kappa-type opioid receptor (Cavia porcellus) (P41144 whole entry): as the sequence (P41144 whole entry) above

Regarding `Oc1cccc2c1O[C@H]1[C@@H](O)CC[C@H]3CN(CC4CC4)CC[C@@]231`, the Ratio in assay [1] amounted to 8.1. In the assay filed under Cavia porcellus [2], the IC50 was 2.8 nM. The results for the Ki (at Mu-type opioid receptor; in [5]) were 1.4 nM and 4.9 nM, respectively. In addition, the Ke in the assay listed under Cavia porcellus [3] is recorded as 14.1 nM. Moreover, the ED50 turned out to be 0.37 mg/kg in the assay with Mus musculus [4] and 0.55 mg/kg in the assay on Mus musculus [6].

As to `COc1cccc2c1O[C@H]1C(=O)CC[C@H]3CN(CC4CC4)CC[C@@]231`, the Ki came out at 76 nM at Mu-type opioid receptor and 1760 nM in [5]. In addition, the ED50 in the assay on Mus musculus [4] came to 0.93 mg/kg; in the assay with Mus musculus [6] it was 0.34 mg/kg.

For `O=C1CC[C@@H]2CN(CC3CC3)CC[C@@]23c2cccc(O)c2O[C@@H]13`, the results for the ED50 in the assay on Mus musculus [7] and with Mus musculus [6] were greater than 5.4 mg/kg and 1 mg/kg, respectively. In addition, the Ki was 19 nM at Mu-type opioid receptor and 62 nM in assay [5].

For `Oc1cccc2c1O[C@H]1[C@H](O)CC[C@@H]3CN(CC4CC4)CC[C@@]231`, the Ratio stood at 2.3 in assay [8], 6.3 in assay [12] and 8.5 in assay [1]. The Ke worked out at 2.3 nM in [9], 13.3 nM in the assay filed under Cavia porcellus [10] and 0.57 nM in assay [13]. The Max response in the assay listed under Cavia porcellus [11] worked out at 78%. Moreover, the ED50 in the assay with Mus musculus [7] was greater than 4 mg/kg; with Mus musculus [6], 0.8 mg/kg. The figures for the Ki (on Mu-type opioid receptor; in [5]) were 3.9 nM and 12 nM, respectively.

In the case of `COc1cccc2c1O[C@H]1[C@@H](O)CC[C@H]3CN(CC4CC4)CC[C@@]231`, the Ki was 29 nM at Mu-type opioid receptor and 140 nM in assay [5]. For the same compound, the values for the ED50 with Mus musculus [4] and in the assay on Mus musculus [6] were 3 mg/kg and 1.4 mg/kg, respectively.

On to `CN1CC[C@]23c4cccc(O)c4O[C@H]2C(=O)CC[C@H]3C1`, for which the Ki on Mu-type opioid receptor was found to be 7.8 nM; in assay [5], 186 nM. Further, the ED50 in the assay with Mus musculus [4] stood at 0.4 mg/kg; in the assay on Mus musculus [6], 1.4 mg/kg.

Take `Oc1cccc2c1O[C@H]1CCC[C@H]3CN(CC4CC4)CC[C@@]231`: the values for the Ki (at Mu-type opioid receptor; in assay [5]) were 0.57 nM and 1.2 nM, respectively. Further, the figures for the ED50 in the assay on Mus musculus [4] and with Mus musculus [6] were 0.025 mg/kg and 0.018 mg/kg, respectively.

As for `C=CCN1CC[C@]23c4c5ccc(O)c4O[C@H]2C(=O)CC[C@@]3(O)[C@H]1C5` [NALOXONE], the figures for the ED50 in the assay with Mus musculus [7] and in the assay on Mus musculus [6] were greater than 100 mg/kg and 0.02 mg/kg, respectively.

Regarding `O=C1CC[C@H]2CN(CC3CC3)CC[C@@]23c2cccc(O)c2O[C@@H]13`, the Ki at Mu-type opioid receptor was 0.25 nM; in assay [5] it was 1.73 nM. Besides, the ED50 in the assay with Mus musculus [4] is 0.15 mg/kg; with Mus musculus [6] it was 0.022 mg/kg.
